Assay results from different studies.
Protocols differ between the studies behind these lines.
Target: Dual specificity protein kinase TTK (TTK, Homo sapiens, UniProt P33981)
One construct used (P33981 1-857): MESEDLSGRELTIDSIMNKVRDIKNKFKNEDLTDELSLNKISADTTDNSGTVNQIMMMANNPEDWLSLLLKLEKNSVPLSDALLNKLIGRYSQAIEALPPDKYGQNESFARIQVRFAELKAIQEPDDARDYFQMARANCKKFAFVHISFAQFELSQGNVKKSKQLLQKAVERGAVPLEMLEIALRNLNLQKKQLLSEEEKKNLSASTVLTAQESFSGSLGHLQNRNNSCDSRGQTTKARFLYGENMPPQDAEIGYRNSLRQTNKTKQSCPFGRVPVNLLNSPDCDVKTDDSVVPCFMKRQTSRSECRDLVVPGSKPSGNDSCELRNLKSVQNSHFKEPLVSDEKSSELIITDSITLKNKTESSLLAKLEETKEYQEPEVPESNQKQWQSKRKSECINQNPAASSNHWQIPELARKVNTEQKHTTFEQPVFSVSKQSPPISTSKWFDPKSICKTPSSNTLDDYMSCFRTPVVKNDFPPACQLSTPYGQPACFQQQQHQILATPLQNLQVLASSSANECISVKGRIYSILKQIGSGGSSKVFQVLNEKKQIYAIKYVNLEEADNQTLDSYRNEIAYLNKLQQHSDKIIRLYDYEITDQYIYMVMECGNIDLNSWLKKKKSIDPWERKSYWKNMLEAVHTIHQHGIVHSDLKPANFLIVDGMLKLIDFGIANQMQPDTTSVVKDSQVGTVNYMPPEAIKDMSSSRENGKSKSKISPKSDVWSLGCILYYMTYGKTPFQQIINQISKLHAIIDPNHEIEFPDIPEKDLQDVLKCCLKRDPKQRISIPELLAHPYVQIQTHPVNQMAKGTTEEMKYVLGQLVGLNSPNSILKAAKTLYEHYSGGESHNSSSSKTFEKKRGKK

`Cc1cnc(Nc2ccc(C(=O)N3CCC(N4CCCC4)CC3)cc2)nc1-c1cc2ccccc2s1` has a remaining binding of 26% (binding; competition with immobilised ligand; 1 µM).
For `FC(F)(F)Oc1cccc(-c2cnc3ccc(-c4ccncc4)nn23)c1`, the remaining binding was 53% (binding; competition with immobilised ligand; 5 µM).
`O=C(Nc1c[nH]nc1C(=O)NC1CCNCC1)c1cc(F)cc(F)c1` gave a remaining binding of 100% (binding; competition with immobilised ligand; 1 µM).
For `CN(c1nccc(-c2cnn3ncccc23)n1)C1CC1`, the remaining binding was 69% (binding; 1 µM).
`COc1ccc2c(c1)O[C@H](c1ccc(OC)c(OC)c1)C[C@@H]2NC(=O)C1(c2ccc3c(c2)OC(F)(F)O3)CC1` gave a remaining binding of 100% (cell-free assay; competition with immobilised ligand; 1 µM).
With `C=CC(=O)N1CCC(C(=O)NCC(=O)N2CCN(c3nc(-c4cnc(N)nc4C(F)F)nc(N4CCOCC4)n3)CC2)CC1` the remaining binding was 92% (binding; competition with immobilised ligand; 1 µM).
`O=C(c1ccc(Nc2ncc(Cl)c(-c3ccc(Cl)s3)n2)cc1)N1CCC(N2CCCC2)CC1` gave a remaining binding of 26% (binding; competition with immobilised ligand; 1 µM).
For `CN(C)c1nccc(-c2cnn3ncccc23)n1`, the remaining binding was 100% (binding; 1 µM).
`N#CC1(c2ccccn2)CCN(Cc2cc(C(=O)N3CCCC3)c(=O)n3ccccc23)CC1` has a remaining binding of 98% (cell-free assay; competition with immobilised ligand; 1 µM).
With `CN(C)c1nccc(-c2cnc3ncccn23)n1` the remaining binding was 74% (binding; 1 µM).
`CSc1cccnc1N1CCN(Cc2nc3ccccc3[nH]2)CC1` has a remaining binding of 98% (cell-free assay; competition with immobilised ligand; 1 µM).
`CN(C)c1ncc(F)c(-c2cnn3ncccc23)n1` has a remaining binding of 66% (binding; 1 µM).
`Nc1ncc2c(n1)-c1c([nH]c3ccc(C#CC4CC4)cc13)CCCC2` has a remaining binding of 100% (binding; competition with immobilised ligand; 1 µM).
With `N[C@@H]1CCN(c2nccc(-c3cnn4ncccc34)n2)C1` the remaining binding was 100% (binding; 1 µM).
With `O=C(N[C@H]1CCCCC/C=C\C2C[C@@]2(C(=O)O)NC(=O)[C@@H]2C[C@@H](Oc3ccncc3)CN2C1=O)OC1CCCC1` (some centres unmarked) the remaining binding was 79% (binding; competition with immobilised ligand; 1 µM).
For `C[C@@H]1CCN(c2nccc(-c3cnn4ncccc34)n2)C1`, the remaining binding was 46% (binding; 1 µM).
The remaining binding of `CCCCN(CCCC)C(=O)CN1C[C@H](c2cc(OC)c3c(c2)OCO3)[C@@H](C(=O)O)[C@@H]1CC(C)(C)CCC` is reported as 100% (cell-free assay; competition with immobilised ligand; 1 µM).
`CNC(=O)[C@@H]1CC[C@@H](n2c(-c3ccc4cnccc4c3)nc3ccc(C(=O)NCc4cccc(C(N)=O)c4)cc32)C1` has a remaining binding of 100% (binding; competition with immobilised ligand; 1 µM).
`CO[C@@H](C)c1c(Nc2ccc([C@H](N(C)C(=O)C3CCS(=O)(=O)CC3)C(F)(F)F)cc2)cnc2cc(Cl)nn12` has a remaining binding of 77% (cell-free assay; competition with immobilised ligand; 1 µM).
`O=C(c1ccc(Nc2ncc(Cl)c(-c3cc4ccccc4s3)n2)cc1)N1CCC(N2CCCC2)CC1` gave a remaining binding of 41% (binding; competition with immobilised ligand; 1 µM).
